Results pooled from the literature.
Compare with care: the assays were run in different laboratories.
RET V804M: Proto-oncogene tyrosine-protein kinase receptor Ret (RET, Homo sapiens, UniProt P07949, V804M)
RET: Proto-oncogene tyrosine-protein kinase receptor Ret (RET, Homo sapiens, UniProt P07949)
RET M918T: Proto-oncogene tyrosine-protein kinase receptor Ret (RET, Homo sapiens, UniProt P07949, M918T)
RET K758M: Proto-oncogene tyrosine-protein kinase receptor Ret (RET, Homo sapiens, UniProt P07949, K758M)
RET Y791F: Proto-oncogene tyrosine-protein kinase receptor Ret (RET, Homo sapiens, UniProt P07949, Y791F)
RET V804L: Proto-oncogene tyrosine-protein kinase receptor Ret (RET, Homo sapiens, UniProt P07949, V804L)

| SMILES | target | observed | action | method | tested at | measurement | value |
| --- | --- | --- | --- | --- | --- | --- | --- |
| CCCOc1ccc(OC)c(F)c1C(=O)c1ccc(C(=O)N[C@@H]2CNC[C@H]2NC(=O)c2ccc3[nH]ncc3c2)cc1 | RET V804M | enzyme activity | inhibitor | – | 10 µM | remaining activity | 4% |
| COc1cc2c(N3CCN(C(=O)Nc4ccc(OC(C)C)cc4)CC3)ncnc2cc1OCCCN1CCCCC1 | RET | cell-free assay | – | – | 0.5 µM | remaining signal | 91.5% |
| CN(C)c1nccc(-c2cnn3ncccc23)n1 | RET M918T | binding | – | – | 1 µM | remaining binding | 97% |
| CS(=O)(=O)CCNCc1ccc(-c2ccc3ncnc(Nc4ccc(OCc5cccc(F)c5)c(Cl)c4)c3c2)o1 | RET | cell-free assay | – | – | 0.5 µM | remaining signal | 99.8% |
| O=S(=O)(NC1CCC(c2cc(F)ccc2F)(S(=O)(=O)c2ccc(Cl)cc2)CC1)C(F)(F)F (stereo not drawn) | RET V804M | cell-free assay | – | competition with immobilised ligand | 1 µM | remaining binding | 100% |
| Cc1ccc(NC(=O)c2ccc(C)c(C(F)(F)F)c2)cc1C#Cc1nn(C2CCC(O)CC2)c2ncnc(N)c12 (stereo not drawn) | RET | cell-free assay | – | – | 10 µM | remaining signal | 2% |
| CC(C)(O)c1cncc(-c2nc3ccc(F)cc3n2C2CC2)c1 | RET | cell-free assay | – | competition with immobilised ligand | 1 µM | remaining binding | 100% |
| COc1ccc(CN2C3CC2CN(c2ccc(-c4cc(OCC(C)(C)O)cn5ncc(C#N)c45)cn2)C3)cn1 | RET K758M | thermal stability | – | DSF | 10 µM | ΔTm | 11.9 °C |
| COc1cc(NC(=O)Nc2ccccc2Br)cc2sc(NC(=O)c3ccccc3)nc12 | RET | enzyme activity | inhibitor | radiometric | 0.1 µM | remaining activity | 106% |
| CC/C(=N\NC(=O)NCc1cccc(O)c1)c1ccc(O)c(C)c1O | RET Y791F | enzyme activity | inhibitor | – | 0.1 µM | inhibition | 2.9% |
| Cc1ccc(NC(=O)Nc2ccc(Nc3cc(-n4ccnc4)nc(C)n3)cc2)c(C)c1 | RET | enzyme activity | inhibitor | radiometric | 10 µM | remaining activity | 68.1% |
| Cc1cnn2ncc(-c3ccnc(N(C)C)n3)c2c1 | RET | binding | – | – | 1 µM | remaining binding | 69% |
| COc1cc(NC(=O)Nc2cccc(Br)c2)cc2sc(NC(=O)c3ccccc3)nc12 | RET | enzyme activity | inhibitor | radiometric | 10 µM | remaining activity | 127% |
| Cc1cc(NC(=O)c2cccc3cc(-c4cccc5[nH]nc(N)c45)ccc23)ccc1F | RET V804M | enzyme activity | inhibitor | – | 0.1 µM | activity vs control | 117% |
| Nc1ncnc2occ(-c3ccc(NC(=O)Nc4cc(C(F)(F)F)ccc4F)cc3)c12 | RET V804M | cell-free assay | – | – | 20 µM | remaining signal | 0% |
| C#Cc1cccc(Nc2ncnc3cc(OCCOC)c(OCCOC)cc23)c1 | RET | cell-free assay | – | – | 0.5 µM | remaining signal | 48.6% |
| c1cnn2ncc(-c3ccnc(N4CCC45COC5)n3)c2c1 | RET V804L | binding | – | – | 1 µM | remaining binding | 91% |
| COC(=O)c1cccc(NC(=O)Nc2cc(C)c3nc(NC(=O)c4ccccc4)sc3c2)c1 | RET | enzyme activity | inhibitor | radiometric | 10 µM | remaining activity | 103% |

| SMILES | target | observed | action | method | tested at | measurement | value |
| --- | --- | --- | --- | --- | --- | --- | --- |
| O=C(N1CCS(=O)(=O)CC1)N1C[C@H](c2ccc(OC(F)(F)F)cc2)C[C@H](c2nc(C3CC3)no2)C1 | RET V804L | cell-free assay | – | competition with immobilised ligand | 1 µM | remaining binding | 99% |
| Cc1ccc(NC(=O)Nc2cc3c(cc2Oc2ccccc2)n(C)c(=O)n3C)cc1C | RET | enzyme activity | inhibitor | radiometric | 10 µM | remaining activity | 128% |
| Cc1cc(C)c(-n2ccn3nc(-c4cccnc4)cc23)cc1NC(=O)c1cc(C#N)cc(S(F)(F)(F)(F)F)c1 | RET V804M | cell-free assay | – | competition with immobilised ligand | 0.1 µM | remaining binding | 94.5% |
| C[C@@H]1CCN(c2nccc(-c3cnn4ncccc34)n2)C1 | RET V804M | binding | – | – | 1 µM | remaining binding | 88% |
| CC(=O)Nc1c(C(C)=O)c(=O)n(C)c2nc(-c3ccc(Cl)cc3Cl)c(-c3ccc(Cl)cc3)cc12 | RET | cell-free assay | – | competition with immobilised ligand | 1 µM | remaining binding | 100% |
| N[C@H]1CCN(c2nccc(-c3cnn4ncccc34)n2)C1 | RET | binding | – | – | 1 µM | remaining binding | 51% |
| CO[C@]1(C(=O)N[C@@H](C)c2ccc(-n3cc(F)cn3)nc2)CC[C@H](c2nc(C)cc(Nc3cc(C)[nH]n3)n2)CC1 | RET K758M | thermal stability | – | DSF | 10 µM | ΔTm | 14.2 °C |
| O=C(NCc1ncc(C(F)(F)F)cc1Cl)c1ccc2c(c1)C1(CCS(=O)(=O)CC1)[C@@H](C1CC1)N2S(=O)(=O)c1ccc(F)cc1 | RET V804M | cell-free assay | – | competition with immobilised ligand | 1 µM | remaining binding | 100% |
| COc1cc(NC(=O)Nc2cc(OC)c3nc(NC(=O)c4ccccc4)sc3c2)cc(OC)c1 | RET | enzyme activity | inhibitor | radiometric | 10 µM | remaining activity | 101% |
| CCN(CC)CCNC(=O)c1c(C)[nH]c(/C=C2\C(=O)Nc3ccc(F)cc32)c1C | RET | cell-free assay | – | – | 0.5 µM | remaining signal | 3.43% |
| CCc1ccccc1C(=O)Nc1n[nH]c2c(C)c(F)c(C3C(C#N)=C(C)N(C)C(C)=C3C#N)cc12 | RET M918T | cell-free assay | – | competition with immobilised ligand | 1 µM | remaining binding | 64% |
| Cc1ccc(C(=O)Nc2ccc(CN3CCN(C)CC3)c(C(F)(F)F)c2)cc1C#Cc1cnc2cccnn12 | RET V804M | enzyme activity | – | – | 23.5 nM | remaining activity | 8.4% |
| COc1cccc(Nc2nc(C)c(C(=O)Nc3ccc4c(c3)OCO4)s2)c1 | RET | enzyme activity | inhibitor | radiometric | 0.1 µM | remaining activity | 129% |
| C[C@@H]1CN(c2cc(-c3nn(C)c4ccc(OC5(C)CC5)cc34)ncn2)C[C@H](C)O1 | RET V804M | cell-free assay | – | competition with immobilised ligand | 1 µM | remaining binding | 100% |
| CN(C)c1ncc(F)c(-c2cnn3ncccc23)n1 | RET V804L | binding | – | – | 1 µM | remaining binding | 91% |
| COc1cc(-c2cc(-c3ccc(N4CCNCC4)cc3)cnc2N)cc(OC)c1OC | RET Y791F | enzyme activity | inhibitor | – | 1 µM | inhibition | 13% |
| COc1ccnn2ncc(-c3ccnc(N(C)C)n3)c12 | RET | binding | – | – | 1 µM | remaining binding | 100% |
| Cc1cc(NC(=O)Nc2ccc(F)cc2)cc2sc(NC(=O)c3ccccc3)nc12 | RET | enzyme activity | inhibitor | radiometric | 0.1 µM | remaining activity | 146% |
